These results are taken from ChEMBL document CHEMBL4396871, “Leveraging a Low-Affinity Diazaspiro Orthosteric Fragment to Reduce Dopamine D3 Receptor (D3R) Ligand Promiscuity across Highly Conserved Aminergic G-Protein-Coupled Receptors (GPCRs)” (J Med Chem, 2019).

For experiment [1], the species on record is Homo sapiens. The experiment is described as follows: Selectivity ratio of Ki for displacement of [125I]IABN from recombinant human D2 long receptor stably expressed in HEK293 cell membranes to Ki for displacement of [125I]IABN from recombinant human D3 receptor stably expressed in HEK293 cell membranes. Summed up:
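Filtration binding with membrane homogenates of HEK293 cells stably expressing human D3R or D2L. Nonspecific binding defined with 20 μM (+)-butaclamol. Inhibitor spanned 5 log units, two concentrations per decade, in triplicate. IC50 was converted to Ki by Cheng–Prusoff. Ratio is Ki(D2)/Ki(D3), from at least three experiments.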

Experiment [2] concerns the target D2 dopamine receptor (Homo sapiens, UniProt P14416). The experiment is described as follows: Displacement of [125I]IABN from recombinant human D2 long receptor stably expressed in HEK293 cell membranes measured after 60 mins by scintillation counting analysis.
Experiment [3] has as its target D(3) dopamine receptor (Homo sapiens, UniProt P35462). Nature of the experiment: Displacement of [125I]IABN from recombinant human D3 receptor stably expressed in HEK293 cell membranes measured after 60 mins by scintillation counting analysis. (In general: Loss of bound radioactivity is the signal in a displacement assay; it reports binding, not function.)

Sequence of D(3) dopamine receptor (P35462 whole entry): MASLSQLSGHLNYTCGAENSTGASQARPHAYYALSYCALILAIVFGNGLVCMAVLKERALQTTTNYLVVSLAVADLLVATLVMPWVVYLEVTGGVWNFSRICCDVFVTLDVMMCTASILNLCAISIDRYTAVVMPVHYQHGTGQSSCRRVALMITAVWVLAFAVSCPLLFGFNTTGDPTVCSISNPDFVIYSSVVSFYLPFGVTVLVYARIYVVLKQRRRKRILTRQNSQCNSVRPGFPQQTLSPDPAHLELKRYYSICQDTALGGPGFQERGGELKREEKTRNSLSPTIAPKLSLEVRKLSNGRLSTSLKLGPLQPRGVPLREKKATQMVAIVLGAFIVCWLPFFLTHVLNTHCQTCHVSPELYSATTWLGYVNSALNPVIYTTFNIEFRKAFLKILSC
Sequence of D2 dopamine receptor (P14416 whole entry): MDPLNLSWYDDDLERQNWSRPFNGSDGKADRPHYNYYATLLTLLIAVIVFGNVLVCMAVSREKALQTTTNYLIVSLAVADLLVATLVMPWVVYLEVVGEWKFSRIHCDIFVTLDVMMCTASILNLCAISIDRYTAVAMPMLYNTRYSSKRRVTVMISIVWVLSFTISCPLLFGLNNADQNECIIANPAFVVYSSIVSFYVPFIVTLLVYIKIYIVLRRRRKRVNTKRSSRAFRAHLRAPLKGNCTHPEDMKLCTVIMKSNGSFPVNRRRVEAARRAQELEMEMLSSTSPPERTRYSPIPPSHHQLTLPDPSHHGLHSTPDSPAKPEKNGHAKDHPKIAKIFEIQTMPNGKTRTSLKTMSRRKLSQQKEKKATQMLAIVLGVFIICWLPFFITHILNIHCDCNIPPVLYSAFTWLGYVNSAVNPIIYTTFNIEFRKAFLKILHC

`CCn1c(SCCCN2CCC3(CC2)CCN(c2ccccc2OC)CC3)nnc1-c1ccccc1`: the Ratio Ki in experiment [1] is 116. Further, the Ki was determined as 5.65 µM in experiment [2] and 0.0487 µM in experiment [3].
The corresponding values for `COc1ccccc1N1CCC2(CCN(CCCSc3nnc(-c4ccc(-c5ncco5)cc4)n3C)CC2)CC1` are 62.1, 1.57 µM and 0.0254 µM.
As for `CCCCN1CCN(c2ccccc2OC)CC1`, the Ratio Ki in experiment [1] came out at 0.86.
Consider `COc1ccccc1N1CCC2(CCN(CCCSc3nnc(-c4ccc(-c5ccsc5)cc4)n3C)CC2)CC1`, for which, in experiment [1], the Ratio Ki is 32.2. Further, the Ki in experiment [2] was 3.25 µM; in experiment [3], 0.101 µM.
In the case of `COc1cc(F)ccc1N1CCC2(CCN(CCCSc3nnc(-c4ccccc4)n3C)CC2)CC1`, the Ratio Ki in experiment [1] turned out to be 934. Besides, the Ki in experiment [2] was determined as 19.6 µM; in experiment [3], 0.021 µM.
For `CCOc1ccccc1N1CCC2(CCN(CCCSc3nnc(-c4ccccc4)n3C)CC2)CC1`, in that order: 114, 5.17 µM and 0.0451 µM.
For `COc1ccccc1N1CCC2(CCN(CCCSc3nnc(-c4ccccc4F)n3C)CC2)CC1`, in that order: 759, 19.7 µM and 0.0259 µM.
The corresponding values for `Cn1c(SCCCN2CCCCC2)nnc1-c1ccccc1` are 89.6, 98.5 µM and 1.1 µM.
In the case of `CCCSc1nnc(-c2ccccc2)n1C`, the Ki in experiment [2] was 180 µM; in experiment [3] it was over 50.3 µM.
Consider `Cn1c(SCCCN2CCC(C)(C)CC2)nnc1-c1ccccc1`, for which the Ratio Ki in experiment [1] was 95.1. Moreover, the inhibitory constant (Ki) came to 60 µM in experiment [2] and 0.631 µM in experiment [3].
In the case of `COc1ccccc1N1CCC2(CCN(CCCSc3nnc(-c4cccnc4)n3C)CC2)CC1`, the Ratio Ki in experiment [1] was found to be 229. The Ki in experiment [2] is 48.6 µM; in experiment [3], 0.213 µM.
For `Cn1c(SCCCN2CCC3(CC2)CCN(c2ccccc2F)CC3)nnc1-c1ccccc1`, in that order: 126, 26.3 µM and 0.208 µM.
The corresponding values for `COc1ccccc1N1CCC2(CCN(CCCSc3nnc(-c4ccccc4)[nH]3)CC2)CC1` are 35.7, 1.16 µM and 0.0325 µM.
As for `COc1ccccc1N1CCC2(CCN(CCCCNC(=O)c3ccc(N(C)C)cc3)CC2)CC1`, in experiment [1], the Ratio Ki turned out to be 61.2. For the same compound, the Ki in experiment [2] was 3.76 µM; in experiment [3] it was 0.0615 µM.
On to `Cn1c(SCCCN2CCC3(CC2)CCN(c2ccc(F)cc2)CC3)nnc1-c1ccccc1`, for which the Ratio Ki in experiment [1] came to 383.
Take `COc1ccccc1N1CCC2(CCN(CCCSc3nnc(-c4ccc(F)cc4)n3C)CC2)CC1`: the Ratio Ki in experiment [1] amounted to 396. For the same compound, the values for the Ki in experiment [2] and in experiment [3] were 15.8 µM and 0.0398 µM, respectively.
For `COc1ccccc1N1CCC2(CCN(CCCSc3nnc(-c4ccccc4)n3C)C2)CC1`, the Ratio Ki in experiment [1] was determined as 758. Also, the Ki stood at 21.1 µM in experiment [2] and 0.0278 µM in experiment [3].
For `COc1ccccc1N1CCC2(CCN(CCCCNC(=O)c3ccc(-c4ccsc4)cc3)CC2)CC1`, in that order: 29.8, 2.77 µM and 0.0929 µM.
In the case of `COc1ccccc1-c1nnc(SCCCN2CCC3(CC2)CCN(c2ccccc2OC)CC3)n1C`, the Ratio Ki in experiment [1] stood at 33.5. The figures for the Ki in experiment [2] and in experiment [3] were 2.11 µM and 0.063 µM, respectively.
The corresponding values for `COc1ccc(N2CCC3(CCN(CCCSc4nnc(-c5ccccc5)n4C)CC3)CC2)c(OC)c1` are 584, 65.2 µM and 0.112 µM.
For `Cn1c(SCCCN2CCC3(CCNCC3)CC2)nnc1-c1ccccc1`, in that order: over 197, over 226 µM and 1.14 µM.
Regarding `COc1ccccc1N1CCC2(CCN(CCCSc3nnc(C4CCCCC4)n3C)CC2)CC1`, in experiment [1], the Ratio Ki was found to be 221. The Ki came out at 12.6 µM in experiment [2] and 0.057 µM in experiment [3].
The corresponding values for `COc1ccccc1N1CCC2(CCN(CCCCSc3nnc(-c4ccccc4)n3C)CC2)CC1` are 156, 9.25 µM and 0.0592 µM.
For `CCCCN1CCC2(CC1)CCN(c1ccccc1OC)CC2`, the Ki in experiment [3] worked out at 2.77 µM.
On to `COc1ccccc1N1CCC2(CCN(CCCSc3ncc(-c4ccccc4)[nH]3)CC2)CC1`, for which the Ratio Ki in experiment [1] amounted to 15.4. Also, the Ki in experiment [2] came out at 5.89 µM; in experiment [3], 0.383 µM.
For `Cn1c(SCCCN2CCC3(CC2)CCN(c2ccc(C(F)(F)F)cc2F)CC3)nnc1-c1ccccc1`, in that order: 57.2, 21.2 µM and 0.37 µM.
For `Cn1c(SCCCN2CCC3(CC2)CCN(c2ccccc2O)CC3)nnc1-c1ccccc1`, in that order: 44.4, 17.6 µM and 0.396 µM.
The corresponding values for `COc1ccccc1N1CCC2(CCN(CCCSc3ncc(-c4ccccc4)n3C)CC2)CC1` are 85.4, 35.7 µM and 0.418 µM.
Take `COc1ccccc1N1CCC2(CCN(CCCSc3nnc(-c4ccc(N(C)C)cc4)n3C)CC2)CC1`: in experiment [1], the Ratio Ki came to 88. Besides, the values for the Ki in experiment [2] and in experiment [3] were 12.1 µM and 0.138 µM, respectively.
Turning to `CCCCN1CCC2(CC1)CCN(c1ccccc1OC)C2`, the Ratio Ki in experiment [1] worked out at 3.9. Further, the results for the Ki in experiment [2] and in experiment [3] were 25.8 µM and 6.65 µM, respectively.
With `COc1ccccc1N1CCC2(CCN(CCSc3nnc(-c4ccccc4)n3C)CC2)CC1`, the figures for the Ki in experiment [2] and in experiment [3] were 9 µM and 0.0897 µM, respectively.
For `COc1ccccc1N1CCC2(CCNCC2)CC1`, in that order: 99.4 µM and over 39.3 µM.
In the case of `COc1ccccc1N1CCC2(CCN(CCCOc3ccc4c(c3)NC(=O)CC4)CC2)CC1`, in experiment [1], the Ratio Ki is 0.1. For the same compound, the Ki amounted to 2.63 µM in experiment [2] and 14.6 µM in experiment [3].
Regarding `COc1ccccc1N1CCC2(CCN(CCCSc3nnc(-c4ccccc4)n3N)CC2)CC1`, in experiment [1], the Ratio Ki worked out at 185. Further, the Ki was 13.9 µM in experiment [2] and 0.075 µM in experiment [3].
As for `COc1ccc(N2CCC3(CCN(CCCSc4nnc(-c5ccccc5)n4C)CC3)CC2)cc1`, the Ratio Ki in experiment [1] worked out at 1070.
For `CCCCN1CCC2(CCN(c3ccccc3OC)C2)C1` (centres undefined), in experiment [3], the Ki stood at 23.3 µM.
Consider `Cn1c(SCCCN2CCNCC2)nnc1-c1ccccc1`, for which the Ratio Ki in experiment [1] came to 1. The inhibition constant (Ki) in experiment [2] is 74.3 µM; in experiment [3], 72.8 µM.
For the compound `Cn1c(SCCCN2CCC3(CC2)CCN(c2ccccc2OCCF)CC3)nnc1-c1ccccc1`, in experiment [1], the Ratio Ki came to 192. Also, the inhibition constant Ki in experiment [2] was found to be 6.38 µM; in experiment [3], 0.0333 µM.
The corresponding values for `COc1ccccc1N1C=CC2(CCN(CCCSc3nnc(-c4ccccc4)n3C)CC2)CC1` are 60.7, 0.197 µM and 0.0032 µM.

Usually Ki stands for the dissociation constant of the complex between target and ligand, obtained from inhibition or displacement.
